Hits are enriched below; roughly 5.8% of the tested compounds scored in any of these assays.
IDH1 R132H inh: blocks human IDH1 R132H reductase activity. O75874. diaphorase/resazurin fluorescence, 60 min. inhibition, % at 10 µM. hit rate 0.18% among 70,000. AID 624101; in the data active means inhibition above about 34%; inconclusive means no clear call, values can overlap the other calls; inactive means below about 11%;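 further: 0% = DMSO and 100% = no enzyme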
Pf Dd2 growth: P. falciparum Dd2 growth inhibition | SYBR Green, 72 h; active compounds read low | activity change, % at 10 µM | hit rate 2.3% among 94,000 | AID 1159554; in the data active means activity change below about -80%; inconclusive means no clear call, values can overlap the other calls
KDM4C inh: inhibitors of human demethylase GASC-1 KDM4C. AID 720574. hit rate 0.15% among 96,000. inhibition, % at 12.5 µM. Q9H3R0. GST-KDM4C 2-372, H3K9me3 peptide, LANCE TR-FRET;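 active means mean replicate inhibition above about 25%, with at least 55% of replicates also reaching it, limit read from the data, passing the limit was not always enough; inconclusive means only one of those two conditions met; inactive means neither condition met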
Target sequence (Q9H3R0 2-372 limits assumed): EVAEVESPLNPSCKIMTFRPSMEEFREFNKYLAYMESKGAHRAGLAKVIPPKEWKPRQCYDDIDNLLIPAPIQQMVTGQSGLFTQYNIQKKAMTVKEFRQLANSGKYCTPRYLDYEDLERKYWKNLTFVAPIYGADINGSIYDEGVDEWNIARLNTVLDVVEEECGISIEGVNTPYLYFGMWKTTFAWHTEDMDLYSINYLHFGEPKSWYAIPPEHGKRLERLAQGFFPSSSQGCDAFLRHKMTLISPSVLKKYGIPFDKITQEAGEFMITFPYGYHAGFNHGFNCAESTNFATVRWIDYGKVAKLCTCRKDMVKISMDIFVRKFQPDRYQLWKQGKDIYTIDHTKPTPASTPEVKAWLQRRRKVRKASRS
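System: N-terminal GST-fused human GASC-1 (KDM4C) fragment, residues 2-372; amount: enzyme final amount 10 nM; incubation: reaction 30 min RT, detection step 1 h RT; medium: HEPES buffer, pH 7.5, plus ascorbate; technique: LANCE TR-FRET, Eu antibody, ULight-streptavidin, EDTA, ex 340 nm, em 618/671 nm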
T cruzi growth-1: blocks T. cruzi growth in NIH3T3 culture | AID 624255 | T. cruzi beta-gal in NIH3T3, GalScreen luminescence, 90 h | inhibition, % at 8.34 µM | hit rate 5.9% among 77,000;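 active means mean inhibition above about 93%, with at least 55% of replicates each passing it, limit read from the data, passing the limit was not always enough; inconclusive means only one of those two conditions holds; inactive means neither condition holds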
T cruzi growth-2: inhibitors of T. cruzi proliferation; inhibition, % at 8.35 µM; hit rate 72% among 5,600; shares compounds with T cruzi growth-1; T. cruzi beta-gal in NIH3T3, GalScreen luminescence, 90 h;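 active means mean replicate inhibition above about 95% and at least 55% of replicates individually reaching it, limit read from the data; inconclusive means only one of the two criteria is met; inactive means neither criterion is met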
T cruzi growth-3: inhibitors of T. cruzi proliferation. AID 651740. hit rate 21% among 5,600. inhibition, % at 2.09 µM. shares compounds with T cruzi growth-1. T. cruzi beta-gal in NIH3T3, GalScreen luminescence, 90 h;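 active means mean inhibition above about 95%, with at least 55% of replicates also reaching it, limit read from the data; inconclusive means meets just one of the two conditions; inactive means meets neither condition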;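 further: plate controls were neutral control median for no effect and positive control median for full effect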
3T3 cytotox: kills mouse NIH/3T3 fibroblasts; shares compounds with T cruzi growth-1; NIH/3T3 viability, CellTiter-Glo ATP luminescence, 90 h; cytotoxicity (signal decrease), % at 8.35 µM; hit rate 14% among 5,600; AID 651742;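 active means mean signal decrease across replicates above about 35% based on untreated-well scatter, with enough replicates individually passing, limit read from the data; inconclusive means no rule stated though some were filed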;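 further: 0% = median of neutral control wells and 100% = median of positive control wells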
NIH3T3 tox 2: kills mouse NIH/3T3 fibroblasts | shares compounds with T cruzi growth-1 | NIH/3T3 viability, CellTiter-Glo ATP luminescence, 90 h | inhibition, % at 24.9 µM | hit rate 56% among 5,600 | AID 651744;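 active means mean loss of cell viability signal at or above a set limit, and enough replicates individually reaching it; inconclusive means meets only the mean limit or only the replicate share; inactive means meets neither condition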;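 further: 0% = median of neutral control wells and 100% = median of positive control wells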
* = called active by the depositor; ? = inconclusive; / = no result shown; ! = not active in a repeat.

SMILES	IDH1 R132H inh	Pf Dd2 growth	KDM4C inh	T cruzi growth-1	T cruzi growth-2	T cruzi growth-3	3T3 cytotox	NIH3T3 tox 2
COc1cccc(C(=O)Nc2ccc3c(c2)OC[C@H](C)N(CCc2ccccc2)C[C@H](C)[C@@H](OC)CN(C)C3=O)c1	0	-52	-2	116*	103*	77	-6	8
CN(C)C(=O)c1cccc(-c2ccc3c(c2)[C@H]2[C@H](CCN2C(=O)C2CC2)[C@@H](CO)N3)c1	/	-94*	6	112*	93	48	-8	-7
COc1ccc(NC(=O)Nc2ccc3c(c2)C(=O)N([C@@H](C)CO)C[C@@H](C)[C@H](CN(C)Cc2ccccc2)OCCCC[C@@H](C)O3)cc1	-11	-42	-1	98*	111*	30	-9	16
C[C@@H]1CCCCO[C@H](CN(C)C(=O)Nc2ccc(C(F)(F)F)cc2)[C@@H](C)CN([C@@H](C)CO)C(=O)c2cc(NC(=O)Nc3ccc(C(F)(F)F)cc3)ccc2O1	-2	-88*	-1	112*	108*	115*	2	?
CC(C)C#Cc1ccc2c(c1)O[C@@H](CN(C)Cc1cccnc1)[C@@H](C)CN([C@H](C)CO)S2(=O)=O	/	-21	0	?	99*	79	25	23
C[C@H]1CN([C@@H](C)CO)S(=O)(=O)c2ccc(C3=CCCCC3)cc2O[C@H]1CN(C)C(=O)CN(C)C	1	-57	-2	83	/	/	/	/
Cc1noc(C)c1S(=O)(=O)N(C)C[C@H]1OCCCC[C@@H](C)Oc2ccc(NC(=O)Nc3ccc4c(c3)OCO4)cc2C(=O)N([C@H](C)CO)C[C@@H]1C	0	0	1	103*	?	13	26	45*
COC(=O)C[C@H]1CC[C@H]2[C@H](COc3ccc(NC(=O)Nc4cccc(Cl)c4)cc3C(=O)N2C)O1	/	-3	-1	101*	103*	?	?	46*
C[C@@H]1CN([C@@H](C)CO)S(=O)(=O)c2ccc(C#Cc3cccc(F)c3)cc2O[C@H]1CN(C)C(=O)NC1CCCCC1	5	-29	-1	/	/	/	/	/
O=C(CSc1nnc(-c2ccc(Br)cc2)o1)Nc1cccc(C(=O)N2CCOCC2)c1	0	/	/	/	/	/	/	/
N#C[C@@H]1[C@@H](c2ccc(C#Cc3ccccc3F)cc2)[C@H](CO)N1C(=O)c1cccnc1	/	-33	-2	69	/	/	/	/
C[C@@H]1CN([C@@H](C)CO)S(=O)(=O)c2ccc(C#CCN(C)C)cc2O[C@@H]1CN(C)Cc1ccccn1	-3	-30	8	?	82	68	31	28*
COC(=O)c1cc(OC)c(OC)cc1NC(=O)CCN1C(=O)c2ccccc2C1=O	0	/	/	/	/	/	/	/
CC(C)NC(=O)N(C)C[C@@H]1Oc2c(NC(=O)Nc3ccc(C(F)(F)F)cc3)cccc2C(=O)N([C@@H](C)CO)C[C@H]1C	/	-13	10	19	/	/	/	/
C[C@@H]1CCCCO[C@H](CN(C)Cc2ccccc2)[C@@H](C)CN([C@H](C)CO)C(=O)c2cc(NC(=O)Nc3ccc(F)cc3)ccc2O1	13	26	-1	66	/	/	/	/
COc1cccc(C(=O)Nc2ccc3c(c2)C(=O)N(C)C[C@H](OC)[C@H](C)CN(CCc2ccccc2)[C@@H](C)CO3)c1	0	-58	2	?	/	/	/	/
C[C@@H]1CN([C@@H](C)CO)C(=O)c2cc(C#CCN(C)C)cnc2O[C@H]1CN(C)Cc1ccc(-c2ccccc2)cc1	-10	-61	3	102*	109*	116*!	40*	104*
Cc1cc(C(=O)Nc2cccc3c2O[C@@H](CN(C)Cc2ccc(C(=O)O)cc2)[C@@H](C)CN([C@@H](C)CO)C3=O)n(C)n1	-1	-7	-1	/	/	/	/	/
C[C@@H]1CN([C@H](C)CO)C(=O)c2cc(NC(=O)Nc3ccc4c(c3)OCO4)ccc2O[C@@H](C)CCCCO[C@H]1CN(C)S(=O)(=O)c1ccc(Cl)cc1	0	-76	-1	101*	108*	43	-13	-10
C[C@H](CO)N1C[C@H](C)[C@H](CN(C)S(=O)(=O)c2cccc(C#N)c2)OCc2ccccc2-c2c(n(C)c3ccccc23)C1=O	-3	-83*	0	101*	105*	42	-4	4
C[C@H](CO)N1C[C@H](C)[C@H](CN(C)Cc2cccnc2)Oc2cc(C#CCN(C)C)ccc2S1(=O)=O	0	-20	2	91*	95*	77	24	?
CCCNC(=O)C[C@@H]1CC[C@@H]2[C@H](COc3ccc(NC(=O)c4cc(C)on4)cc3C(=O)N2C)O1	/	3	-2	64	/	/	/	/
N#Cc1cccc(-c2ccc([C@@H]3[C@@H](CO)N4CCCCN(Cc5ccccc5F)C[C@H]34)cc2)c1	/	-28	1	58	/	/	/	/
O=C(c1cccc(F)c1)N1CCCCN2[C@H](CO)[C@H](c3ccc(-c4cccnc4)cc3)[C@H]2C1	/	-6	1	60	/	/	/	/
C[C@H]1CN([C@@H](C)CO)C(=O)c2c(c3ccccc3n2C)-c2ccccc2CO[C@@H]1CN(C)C	-1	-31	0	41	/	/	/	/
SMILES	IDH1 R132H inh	Pf Dd2 growth	KDM4C inh	T cruzi growth-1	T cruzi growth-2	T cruzi growth-3	3T3 cytotox	NIH3T3 tox 2
Cc1ccc(S(=O)(=O)N(C)C[C@@H]2OCCCC[C@H](C)Oc3ccc(NC(=O)NC4CCCCC4)cc3C(=O)N([C@@H](C)CO)C[C@@H]2C)cc1	1	-83*	-1	101*	106*	93	3	1
C[C@H]1CN([C@@H](C)CO)S(=O)(=O)c2ccc(C#CC3CC3)cc2O[C@@H]1CN(C)Cc1ccccc1	0	-43	-3	111*	100*	93	-12	105*
C/C=C/c1cnc2c(c1)C(=O)N([C@H](C)CO)C[C@H](C)[C@H](CN(C)Cc1ccccc1F)O2	0	-66	-3	/	/	/	/	/
C[C@H](CO)N1C[C@H](C)[C@@H](CN(C)C(=O)CCC(F)(F)F)OCCCC[C@H](C)Oc2ccc(NC(=O)NC3CCCCC3)cc2C1=O	/	35	2	57	/	/	/	/
COc1cccc(CN2CCCCN3[C@H](CO)[C@@H](c4ccc(-c5cccnc5)cc4)[C@H]3C2)c1	/	-56	0	30	/	/	/	/
C[C@@H]1CN([C@H](C)CO)C(=O)c2ccccc2-c2ccccc2CO[C@H]1CN(C)S(=O)(=O)c1ccc(C(F)(F)F)cc1	/	-52	0	96*	?	28	-4	20
C/C=C/c1ccc([C@@H]2[C@@H](CO)N3CCCCN(S(=O)(=O)c4ccc(F)cc4)C[C@H]23)cc1	/	-11	-3	86	/	/	/	/

Bioassay records as filed in PubChem BioAssay.
